Data taken from ChEMBL document CHEMBL4138242, “Synthesis and antibacterial evaluation of novel cationic chalcone derivatives possessing broad spectrum antibacterial activity” (Eur J Med Chem, 2018).
Each block holds one molecule with its values, some of them ahead of it.

What was measured:
[1] = test system: Staphylococcus aureus; assay: Antibacterial activity against Staphylococcus aureus ATCC 29213 after 16 to 20 hrs by broth microdilution method; assay type: functional
In short: (§1)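 Broth microdilution per CLSI. Bacteria grown 4-6 h (about 10⁸ CFU/mL), then diluted to about 10⁶ CFU/mL. Medium: Mueller-Hinton broth, except Luria-Bertani broth for E. coli. Compounds in sterile water, twofold series 256-0.5 µg/mL, mixed 1:1 with inoculum, 37 °C for 16-20 h. MIC is the lowest concentration without visible growth. Duplicate wells; experiment repeated at least twice.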

[2] = test system: Enterococcus faecalis; assay: Antibacterial activity against Enterococcus faecalis ATCC 29212 after 16 to 20 hrs by broth microdilution method; assay type: functional; in short: as §1
[3] = test system: Escherichia coli; assay: Antibacterial activity against Escherichia coli ATCC 25922 after 16 to 20 hrs by broth microdilution method; assay type: functional; in short: as §1
[4] = test system: Salmonella enterica; assay: Antibacterial activity against Salmonella enterica ATCC 13076 after 16 to 20 hrs by broth microdilution method; assay type: functional; in short: as §1
[5] = Hemolytic activity in sheep RBC after 1 hr; assay type: ADME, cell-based, Ovis aries, Erythrocyte; settings: sheep red blood cells (erythrocytes)
In short: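 Sheep red blood cells (150 µL suspension) mixed with 50 µL of compound dilutions (5120-10 µg/mL), 1 h at 37 °C, then centrifuged. Supernatant read at 540 nm. Percent hemolysis calculated relative to RBC-only control (0%) and 0.1% Triton X-100 (100%).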

[6] = test system: Staphylococcus aureus; assay: Antibacterial activity against methicillin-resistant Staphylococcus aureus clinical isolate 1105183 cono7 after 16 to 20 hrs by broth microdilution method; assay type: functional
In short: (§2)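 CLSI broth microdilution in Mueller-Hinton broth. A 4-6 h culture was diluted to about 10⁶ CFU/mL and mixed 1:1 with compound dilutions prepared at 256 to 0.5 µg/mL from aqueous stocks. Plates were incubated at 37 °C for 16-20 h and read visually for MIC. Each concentration was run in duplicate, and the experiment was repeated at least twice. Vancomycin and meropenem were comparators.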

[7] = test system: Staphylococcus aureus; assay: Antibacterial activity against methicillin-resistant Staphylococcus aureus clinical isolate 20130911034sau after 16 to 20 hrs by broth microdilution method; assay type: functional; in short: as §2
[8] = test system: Staphylococcus aureus; assay: Antibacterial activity against methicillin-resistant Staphylococcus aureus clinical isolate 0831010 after 16 to 20 hrs by broth microdilution method; assay type: functional; in short: as §2
[9] = test system: Staphylococcus aureus; assay: Antibacterial activity against methicillin-resistant Staphylococcus aureus clinical isolate 1104060 after 16 to 20 hrs by broth microdilution method; assay type: functional; in short: as §2
[10] = test system: Staphylococcus aureus; assay: Antibacterial activity against methicillin-resistant Staphylococcus aureus clinical isolate 20131012632sau after 16 to 20 hrs by broth microdilution method; assay type: functional; in short: as §2
[11] = test system: Staphylococcus aureus; assay: Antibacterial activity against methicillin-resistant Staphylococcus aureus clinical isolate 1207007 after 16 to 20 hrs by broth microdilution method; assay type: functional; in short: as §2
[12] = test system: Staphylococcus aureus; assay: Antibacterial activity against methicillin-resistant Staphylococcus aureus clinical isolate 1-may after 16 to 20 hrs by broth microdilution method; assay type: functional; in short: as §2
[13] = test system: Staphylococcus aureus; assay: Antibacterial activity against methicillin-resistant Staphylococcus aureus clinical isolate 0906202 after 16 to 20 hrs by broth microdilution method; assay type: functional; in short: as §2
[14] = test system: Staphylococcus aureus; assay: Antibacterial activity against methicillin-resistant Staphylococcus aureus clinical isolate 1208143 after 16 to 20 hrs by broth microdilution method; assay type: functional; in short: as §2
[15] = test system: Klebsiella pneumoniae; assay: Antibacterial activity against drug-resistant carbapenemase producing Klebsiella pneumoniae clinical isolate KP-14-8 after 16 to 20 hrs by broth microdilution method; assay type: functional; in short: as §2
[16] = test system: Klebsiella pneumoniae; assay: Antibacterial activity against drug-resistant carbapenemase producing Klebsiella pneumoniae clinical isolate KP-13-45 after 16 to 20 hrs by broth microdilution method; assay type: functional; in short: as §2
[17] = test system: Klebsiella pneumoniae; assay: Antibacterial activity against drug-resistant carbapenemase producing Klebsiella pneumoniae clinical isolate KP-14-3 after 16 to 20 hrs by broth microdilution method; assay type: functional; in short: as §2
[18] = test system: Klebsiella pneumoniae; assay: Antibacterial activity against drug-resistant carbapenemase producing Klebsiella pneumoniae clinical isolate KP-14-1 after 16 to 20 hrs by broth microdilution method; assay type: functional; in short: as §2
[19] = test system: Klebsiella pneumoniae; assay: Antibacterial activity against drug-resistant carbapenemase producing Klebsiella pneumoniae clinical isolate KP-14-4 after 16 to 20 hrs by broth microdilution method; assay type: functional; in short: as §2
[20] = test system: Klebsiella pneumoniae; assay: Antibacterial activity against drug-resistant carbapenemase producing Klebsiella pneumoniae clinical isolate KP-13-54 after 16 to 20 hrs by broth microdilution method; assay type: functional; in short: as §2
[21] = test system: Klebsiella pneumoniae; assay: Antibacterial activity against drug-resistant carbapenemase producing Klebsiella pneumoniae clinical isolate KP-14-2 after 16 to 20 hrs by broth microdilution method; assay type: functional; in short: as §2
[22] = test system: Klebsiella pneumoniae; assay: Antibacterial activity against drug-resistant carbapenemase producing Klebsiella pneumoniae clinical isolate EC-13-23 after 16 to 20 hrs by broth microdilution method; assay type: functional; in short: as §2
[23] = test system: Klebsiella pneumoniae; assay: Antibacterial activity against drug-resistant carbapenemase producing Klebsiella pneumoniae clinical isolate KP-14-5 after 16 to 20 hrs by broth microdilution method; assay type: functional; in short: as §2
[24] = test system: Klebsiella pneumoniae; assay: Antibacterial activity against drug-resistant carbapenemase producing Klebsiella pneumoniae clinical isolate KP-13-55 after 16 to 20 hrs by broth microdilution method; assay type: functional; in short: as §2
[25] = test system: Klebsiella pneumoniae; assay: Antibacterial activity against drug-resistant carbapenemase producing Klebsiella pneumoniae clinical isolate KP-14-45 after 16 to 20 hrs by broth microdilution method; assay type: functional; in short: as §2
[26] = test system: Klebsiella pneumoniae; assay: Antibacterial activity against drug-resistant carbapenemase producing Klebsiella pneumoniae clinical isolate KP-14-18 after 16 to 20 hrs by broth microdilution method; assay type: functional; in short: as §2
[27] = test system: Escherichia coli; assay: Antibacterial activity against drug-resistant NDM1 producing Escherichia coli clinical isolate EC-13-49 after 16 to 20 hrs by broth microdilution method; assay type: functional; in short: as §2
[28] = test system: Escherichia coli; assay: Antibacterial activity against drug-resistant NDM1 producing Escherichia coli clinical isolate Ecl-14-58 after 16 to 20 hrs by broth microdilution method; assay type: functional; in short: as §2
[29] = test system: Escherichia coli; assay: Antibacterial activity against drug-resistant NDM1 producing Escherichia coli clinical isolate KP-13-58 after 16 to 20 hrs by broth microdilution method; assay type: functional; in short: as §2
[30] = test system: Escherichia coli; assay: Antibacterial activity against drug-resistant NDM1 producing Escherichia coli clinical isolate Ecl-13-62 after 16 to 20 hrs by broth microdilution method; assay type: functional; in short: as §2
[31] = test system: Escherichia coli; assay: Antibacterial activity against drug-resistant NDM1 producing Escherichia coli clinical isolate EC-14-54 after 16 to 20 hrs by broth microdilution method; assay type: functional; in short: as §2
[32] = test system: Escherichia coli; assay: Antibacterial activity against drug-resistant NDM1 producing Escherichia coli clinical isolate Ecl-14-59 after 16 to 20 hrs by broth microdilution method; assay type: functional; in short: as §2
[33] = test system: Escherichia coli; assay: Antibacterial activity against drug-resistant NDM1 producing Escherichia coli clinical isolate EA-14-61 after 16 to 20 hrs by broth microdilution method; assay type: functional; in short: as §2
[34] = test system: Escherichia coli; assay: Antibacterial activity against drug-resistant NDM1 producing Escherichia coli clinical isolate Ecl-14-56 after 16 to 20 hrs by broth microdilution method; assay type: functional; in short: as §2
[35] = test system: Escherichia coli; assay: Antibacterial activity against drug-resistant NDM1 producing Escherichia coli clinical isolate 1460 after 16 to 20 hrs by broth microdilution method; assay type: functional; in short: as §2
[36] = test system: Escherichia coli; assay: Antibacterial activity against drug-resistant NDM1 producing Escherichia coli clinical isolate SM-15-84 after 16 to 20 hrs by broth microdilution method; assay type: functional; in short: as §2
[37] = test system: Escherichia coli; assay: Antibacterial activity against drug-resistant NDM1 producing Escherichia coli clinical isolate CF-15-61 after 16 to 20 hrs by broth microdilution method; assay type: functional; in short: as §2
[38] = test system: Escherichia coli; assay: Antibacterial activity against drug-resistant NDM1 producing Escherichia coli clinical isolate CF-13-61 after 16 to 20 hrs by broth microdilution method; assay type: functional; in short: as §2

MIC [1]: 8 µg/mL | MIC [2]: > 128 µg/mL | MIC [3]: > 128 µg/mL | MIC [4]: > 128 µg/mL
Structure (SMILES): CCCCCCCCCCCCCC[N+](C)(C)CC(=O)Nc1ccc(C(=O)/C=C/c2ccccc2F)cc1.[Cl-]
HC50 at 1 h [5]: 192 µg/mL

MIC [1]: 4 µg/mL | MIC [2]: 8 µg/mL | MIC [3]: 16 µg/mL | MIC [4]: 32 µg/mL
Structure (SMILES): CCCCCCCCCCCC[N+](C)(C)CC(=O)Nc1ccc(C(=O)/C=C/c2ccccc2F)cc1.[Cl-]
HC50 at 1 h [5]: 293 µg/mL

Structure (SMILES): CCCCCCCC[N+](C)(C)CC(=O)Nc1ccc(C(=O)/C=C/c2cccs2)cc1.[Cl-]
MIC [1]: 0.5 µg/mL | MIC [2]: 1 µg/mL | MIC [3]: 4 µg/mL | MIC [4]: 8 µg/mL | HC50 at 1 h [5]: 133 µg/mL | MIC [6]: 1 µg/mL | MIC [7]: 1 µg/mL | MIC [8]: 0.5 µg/mL | MIC [9]: 16 µg/mL | MIC [10]: 4 µg/mL | MIC [11]: 1 µg/mL | MIC [12]: 2 µg/mL | MIC [13]: 1 µg/mL | MIC [14]: 2 µg/mL | MIC [15]: 8 µg/mL | MIC [16]: 8 µg/mL | MIC [17]: 8 µg/mL | MIC [18]: 8 µg/mL | MIC [19]: 8 µg/mL | MIC [20]: 8 µg/mL | MIC [21]: 2 µg/mL | MIC [22]: 8 µg/mL | MIC [23]: 8 µg/mL | MIC [24]: 16 µg/mL | MIC [25]: 16 µg/mL | MIC [26]: 16 µg/mL | MIC [27]: 4 µg/mL | MIC [28]: 8 µg/mL | MIC [29]: 2 µg/mL | MIC [30]: 8 µg/mL | MIC [31]: 4 µg/mL | MIC [32]: 8 µg/mL | MIC [33]: 8 µg/mL | MIC [34]: 8 µg/mL | MIC [35]: 2 µg/mL | MIC [36]: 4 µg/mL | MIC [37]: 8 µg/mL | MIC [38]: 8 µg/mL

MIC [1]: 16 µg/mL | MIC [2]: 16 µg/mL | MIC [3]: 64 µg/mL | MIC [4]: 128 µg/mL
Structure (SMILES): CCCC[N+](C)(C)CC(=O)Nc1ccc(C(=O)/C=C/c2ccccc2F)cc1.[Cl-]
HC50 at 1 h [5]: 262 µg/mL

MIC [1]: 2 µg/mL | MIC [2]: 4 µg/mL | MIC [3]: 16 µg/mL | MIC [4]: 16 µg/mL
Structure (SMILES): CCCCCCCC[N+](C)(C)CC(=O)Nc1cccc(C(=O)/C=C/c2cccs2)c1.[Cl-]
HC50 at 1 h [5]: 249 µg/mL

MIC [3]: < 0.125 µg/mL
Structure (SMILES): C[C@@H](O)[C@H]1C(=O)N2C(C(=O)O)=C(S[C@@H]3CN[C@H](C(=O)N(C)C)C3)[C@H](C)[C@H]12 [MEROPENEM]

MIC [1]: 8 µg/mL | MIC [2]: 2 µg/mL | MIC [3]: > 128 µg/mL | MIC [4]: > 128 µg/mL
Structure (SMILES): CCCCCCCC[N+](C)(C)CC(=O)Nc1ccc(C(=O)/C=C/c2cc([N+](=O)[O-])ccc2OCC)cc1.[Cl-]
HC50 at 1 h [5]: 102 µg/mL

MIC [1]: 128 µg/mL | MIC [2]: 128 µg/mL | MIC [3]: > 128 µg/mL | MIC [4]: > 128 µg/mL
Structure (SMILES): CCCC[N+](C)(C)CC(=O)Nc1ccc(C(=O)/C=C/c2ccncc2)cc1.[Cl-]
HC50 at 1 h [5]: > 500 µg/mL

MIC [1]: 32 µg/mL | MIC [2]: 64 µg/mL | MIC [3]: > 128 µg/mL | MIC [4]: > 128 µg/mL
Structure (SMILES): CCCCCCCC[N+](C)(C)CC(=O)Nc1ccc(C(=O)/C=C/c2cccc(F)c2)cc1.[Cl-]
HC50 at 1 h [5]: 68 µg/mL
